Like-named read-outs stand apart in the source and are kept apart here.
Experiments:
CYP3A4 = conditions: 1’-hydroxymidazolam
CYP2C19 = conditions: read-out: IC50, reversible inhibition; ref unpublished inhouse data; cited from earlier work
[1] = Adverse events, DDI evaluation period; type: in vivo, human (patients with solid tumors)
CYP2C8 = conditions: read-out: IC50, reversible inhibition; ref unpublished inhouse data; cited from earlier work
solid tumors = assay: Anti-tumor efficacy, continuous administration period; type: in vivo, human (patients with solid tumors)
How it was run: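 Open-label single-arm multicenter study in Japan. Test compound 250 mg given orally, fasted, on 5 consecutive days from Day 1 of repeated 21-day cycles (2 days off), until discontinuation. Investigator-assessed per RECIST 1.1. ORR is the % with best response CR/PR; DCR is the % with CR/PR/SD. OS in osteosarcoma runs from enrollment to death from any cause, censored at the last recorded follow-up or observation.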

[2] = Adverse events, continuous administration period; type: in vivo, human (patients with solid tumors)
CYP3A = conditions: time-dependent inhibition; ref unpublished inhouse data; cited from earlier work
CYP2C9 = conditions: read-out: IC50, reversible inhibition; ref unpublished inhouse data; cited from earlier work
[3] = TAS-115 trough plasma concentrations; type: in vivo, human (patients with solid tumors)
CYP2B6 = conditions: read-out: IC50, reversible inhibition; ref unpublished inhouse data; cited from earlier work
[4] = midazolam 2.5 mg alone (Day −2)
[5] = midazolam 2.5 mg with TAS-115 250 mg once daily (Day 5)
[6] = After Administration of TAS-115, DDI period (N=18)
[7] = Entire DDI Evaluation Period (N=18)
[8] = All patients (N=16), efficacy-evaluable
[9] = Continuous Administration Period (N=18)
[10] = continuous administration period

OCc1ncc2n1-c1ccc(Cl)cc1C(c1ccccc1F)=NC2 [1’-Hydroxymidazolam, 1’-hydroxymidazolam]
AUCinf, Geometric LSM (CYP3A4; [4]): 19.92 ng·h/mL | AUClast, Geometric LSM (CYP3A4; [4]): 19.33 ng·h/mL | Cmax, Geometric LSM (CYP3A4; [4]): 8.195 ng/mL | AUCinf, Geometric LSM (CYP3A4; [5]): 20.86 ng·h/mL | AUClast, Geometric LSM (CYP3A4; [5]): 20.13 ng·h/mL | Cmax, Geometric LSM (CYP3A4; [5]): 8.391 ng/mL

CNC(=O)c1cc2c(Oc3ccc(NC(=S)NC(=O)Cc4ccccc4)cc3F)ccnc2cc1OC [TAS-115, pamufetinib]
IC50 (CYP2C19): 4.23 µM | Any >=Grade 3 TEAEs [1, 6]: 2 (11.1) N (%) | Any >=Grade 3 TRAEs [1, 6]: 1 (5.6) N (%) | Any >=Grade 3 TRAEs Related to TAS-115 [1, 6]: 1 (5.6) N (%) | Any SAEs [1, 6]: 0 (0.0) N (%) | Any TEAEs [1, 6]: 15 (83.3) N (%) | Any TEAEs Leading to Death [1, 6]: 0 (0.0) N (%) | Any TEAEs Leading to Discontinuation of Study Medication [1, 6]: 0 (0.0) N (%) | Any TEAEs Leading to Dose Interruption of TAS-115 [1, 6]: 0 (0.0) N (%) | Any TEAEs Leading to Dose Reduction of TAS-115 [1, 6]: 0 (0.0) N (%) | Any TRAEs [1, 6]: 15 (83.3) N (%) | Any TRAEs Leading to Death [1, 6]: 0 (0.0) N (%) | Any TRAEs Leading to Discontinuation of Study Medication [1, 6]: 0 (0.0) N (%) | Any TRAEs Related to TAS-115 [1, 6]: 14 (77.8) N (%) | Any TRAEs Related to TAS-115 Leading to Dose Interruption of TAS-115 [1, 6]: 0 (0.0) N (%) | Any TRAEs Related to TAS-115 Leading to Dose Reduction of TAS-115 [1, 6]: 0 (0.0) N (%) | Any Treatment-Related SAEs [1, 6]: 0 (0.0) N (%) | Grade 3 or higher TRAE (anaemia) attributed to TAS-115 ([1]; DDI evaluation period): one patient | patients reporting TEAEs ([1]; DDI evaluation period): 83.3% | patients with TRAEs ([1]; DDI evaluation period): 83.3% | patients with TRAEs related to TAS-115 ([1]; DDI evaluation period): 14 patients | patients with TEAEs of ≥ Grade 3 ([1]; DDI evaluation period, anemia and lipase increased): 11.1% | Any >=Grade 3 TEAEs [1, 7]: 2 (11.1) N (%) | Any >=Grade 3 TRAEs [1, 7]: 1 (5.6) N (%) | Any >=Grade 3 TRAEs Related to TAS-115 [1, 7]: 1 (5.6) N (%) | Any SAEs [1, 7]: 0 (0.0) N (%) | Any TEAEs [1, 7]: 15 (83.3) N (%) | Any TEAEs Leading to Death [1, 7]: 0 (0.0) N (%) | Any TEAEs Leading to Discontinuation of Study Medication [1, 7]: 0 (0.0) N (%) | Any TEAEs Leading to Dose Interruption of TAS-115 [1, 7]: 0 (0.0) N (%) | Any TEAEs Leading to Dose Reduction of TAS-115 [1, 7]: 0 (0.0) N (%) | Any TRAEs [1, 7]: 15 (83.3) N (%) | Any TRAEs Leading to Death [1, 7]: 0 (0.0) N (%) | Any TRAEs Leading to Discontinuation of Study Medication [1, 7]: 0 (0.0) N (%) | Any TRAEs Related to TAS-115 [1, 7]: 14 (77.8) N (%) | Any TRAEs Related to TAS-115 Leading to Dose Interruption of TAS-115 [1, 7]: 0 (0.0) N (%) | Any TRAEs Related to TAS-115 Leading to Dose Reduction of TAS-115 [1, 7]: 0 (0.0) N (%) | Any Treatment-Related SAEs [1, 7]: 0 (0.0) N (%) | IC50 (CYP2C8): 0.563 µM | CR (solid tumors; [8]): 0 (0.0) N (%) | Disease control rate (CR+PR+SD) (solid tumors; [8]): 6 (37.5) N (%) | PD (solid tumors; [8]): 10 (62.5) N (%) | PR (solid tumors; [8]): 1 (6.3) N (%) | Progression-free survival, Censored (solid tumors; [8]): 2 (12.5) N (%) | Progression-free survival, Event (solid tumors; [8]): 14 (87.5) N (%) | Progression-free survival, Median (solid tumors; [8]): 2.1 month | Response rate (CR+PR) (solid tumors; [8]): 1 (6.3) N (%) | CR (solid tumors; Osteosarcoma (N=4)): 0 (0.0) N (%) | Disease control rate (CR+PR+SD) (solid tumors; Osteosarcoma (N=4)): 2 (50.0) N (%) | Overall survival, Censored (solid tumors; Osteosarcoma (N=4)): 1 (25.0) N (%) | Overall survival, Event (solid tumors; Osteosarcoma (N=4)): 3 (75.0) N (%) | Overall survival, Median (solid tumors; Osteosarcoma (N=4)): 13.8 month | PD (solid tumors; Osteosarcoma (N=4)): 2 (50.0) N (%) | PR (solid tumors; Osteosarcoma (N=4)): 1 (25.0) N (%) | Progression-free survival, Censored (solid tumors; Osteosarcoma (N=4)): 0 (0.0) N (%) | Progression-free survival, Event (solid tumors; Osteosarcoma (N=4)): 4 (100.0) N (%) | Progression-free survival, Median (solid tumors; Osteosarcoma (N=4)): 7.0 month | Response rate (CR+PR) (solid tumors; Osteosarcoma (N=4)): 1 (25.0) N (%) | DCR (solid tumors; patients with solid tumors, 16 evaluable): 37.5% | Any >=Grade 3 TEAEs [2, 9]: 8 (44.4) N (%) | Any >=Grade 3 TRAEs Related to TAS-115 [2, 9]: 6 (33.3) N (%) | Any SAEs [2, 9]: 5 (27.8) N (%) | Any TEAEs [2, 9]: 18 (100.0) N (%) | Any TEAEs Leading to Death [2, 9]: 0 (0.0) N (%) | Any TEAEs Leading to Discontinuation of Study Medication [2, 9]: 1 (5.6) N (%) | Any TEAEs Leading to Dose Interruption of TAS-115 [2, 9]: 10 (55.6) N (%) | Any TEAEs Leading to Dose Reduction of TAS-115 [2, 9]: 1 (5.6) N (%) | Any TRAEs Leading to Death [2, 9]: 0 (0.0) N (%) | Any TRAEs Leading to Discontinuation of Study Medication [2, 9]: 1 (5.6) N (%) | Any TRAEs Related to TAS-115 [2, 9]: 17 (94.4) N (%) | Any TRAEs Related to TAS-115 Leading to Dose Interruption of TAS-115 [2, 9]: 9 (50.0) N (%) | Any TRAEs Related to TAS-115 Leading to Dose Reduction of TAS-115 [2, 9]: 1 (5.6) N (%) | Any Treatment-Related SAEs [2, 9]: 2 (11.1) N (%) | Grade 3 rash maculo-papular leading to discontinuation of TAS-115 [2, 10]: One patient | TEAE blood creatine phosphokinase (CK) increased [2, 10]: 27.8% | TRAE of ≥ Grade 3 related to TAS-115: anaemia [2, 10]: 11.1% | TRAE related to TAS-115: alanine aminotransferase increased [2, 10]: 33.3% | TRAE related to TAS-115: anemia [2, 10]: 27.8% | TRAE related to TAS-115: aspartate aminotransferase increased [2, 10]: 55.6% | TRAE related to TAS-115: blood CK increased [2, 10]: 27.8% | TRAE related to TAS-115: platelet count decreased [2, 10]: 22.2% | TRAE related to TAS-115: rash [2, 10]: 22.2% | criteria for severe drug-induced liver injury (Hy’s law) [2, 10]: No criteria for severe drug-induced liver injury (Hy’s law) were met | patients reporting TEAEs [2, 10]: 100% | patients requiring dose interruption by AEs [2, 10]: 55.6% | patients requiring dose reduction due to AEs related to TAS-115 [2, 10]: 5.6% | patients with SAEs [2, 10]: 27.8% | patients with TEAEs of ≥ Grade 3 [2, 10]: 44.4% | patients with TRAEs of ≥ Grade 3 related to TAS-115 [2, 10]: 33.3% | patients with TRAEs related to TAS-115 [2, 10]: 94.4% | deaths ([2]; continuous administration period or within 30 days following discontinuation): No deaths occurred | concentration of the inhibitor required to achieve 50% of the maximum inactivation rate (CYP3A): 28.5 µmol/L | maximum inactivation rate constant (CYP3A): 0.0650 min⁻¹ | IC50 (CYP2C9): 2.03 µM | trough plasma concentration, arithmetic mean (standard deviation) ([3]; Day 4, 250 mg once daily oral): 834.5 (318.68) ng/mL | trough plasma concentration, arithmetic mean (standard deviation) ([3]; Day 5, 250 mg once daily oral): 881.6 (378.03) ng/mL | concentration at 24 h ([3]; human, plasma, po, 250 mg): 576 ng/mL | IC50 (CYP2B6): 6.03 µM

Reference: publication PMC12823633 (Cancer Chemotherapy and Pharmacology, 2026)
